The text below walks through data of PubChem BioAssay AID617 (SRMLSC, 2007).

For the assay, the system named is E. coli BW25113 ΔtolC growth inhibition, OD615. The assay is described as follows: E. coli ΔtolC antibacterial growth inhibition – strain BW25113 ΔtolC::kan, dose response (AID 617). The method, boiled down: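 Material: E. coli BW25113 ΔtolC::kan bacteria; input: inoculum from 1:1000-diluted 1.5 h subculture; medium: kanamycin-containing LB broth, 50 µg/mL; dosing: compounds in serially diluted dose-response series; incubation: 20 h exposure at 37 °C; measured by: absorbance at 615 nm; control set: chloramphenicol control, 30 µM final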
Regarding `CCOc1ccc2nc(N3CCCN(C(=O)Nc4ccccc4C)CC3)c(C#N)cc2c1`, the IC50 is 36.3 µM. For `O=c1[nH]c(=O)n(C2CCCCCC2)c(O)c1C=NCc1ccc(F)cc1` the value was 14.6 µM; for `CC1CCCCN1C(=O)CSc1nc(C2CC2)nc2c1cnn2-c1ccccc1` (configuration not stated), 12.3 µM; for `O=c1c2ccccc2n(Cc2ccc(F)cc2)c(=O)n1C1CCCC1`, 9.26 µM.

As for `COc1ccc2nc(N3CCC(C)CC3)c(C#N)cc2c1`, the IC50 is 28.9 µM.

Consider `N#Cc1c(N)oc(-c2ccc3c(c2)OCO3)c1-c1ccc2c(c1)OCO2`, for which the IC50 was 49.9 µM. For `COc1cccc(-c2cc(C(F)(F)F)nc(N3CCOCC3)n2)c1` the value was 16.5 µM; for `Cc1cccc(S(=O)(=O)Nc2nc3ccccc3nc2NCc2ccco2)c1`, 6.92 µM; for `Cc1ccc2cc(CN(Cc3ccccc3)Cc3nnnn3C3CCCC3)c(=O)[nH]c2c1`, 11.6 µM. In the case of `O=c1n(Cc2ccccc2)c2cc(Cl)cnc2n1Cc1ccccc1`, the IC50 was 10.2 µM. `N#Cc1c(/N=C/c2ccco2)oc(-c2ccccc2)c1-c1ccccc1`: the IC50 is 6.78 µM. For `CC(C)Cn1c(N)c(C(=O)NCc2cccs2)c2nc3ccccc3nc21`, the IC50 was 12.9 µM.

On to `CCN(CCCNC(=O)CCc1nc(-c2ccc(C)cc2)no1)c1cccc(C)c1`, for which the IC50 is 68.8 µM. In the case of `CCn1c2ccccc2c2cc(NC(=O)c3ccco3)ccc21`, the IC50 was 8.97 µM.

`CCOC(=O)c1cc(CC)sc1NC(=O)Cc1ccsc1`: the half-maximal inhibitory concentration (IC50) is 10.3 µM. `CCn1cc(C(=O)NCc2ccc3c(c2)OCO3)c(=O)c2cc(F)c(N3CCN(C)CC3)cc21`: the IC50 was 2.8 µM. For `COc1ccccc1C1CC(c2ccc(Cl)cc2)Nc2ncnn21` (configuration not stated) the value was 15.1 µM. The value for `O=C(Nc1cccc(-c2nnc(-c3ccccc3)o2)c1)c1ccc(Br)o1` was 5.69 µM; that for `COC(=O)c1sc(N2C(=O)C(O)=C(C(=O)c3ccc(C)o3)C2c2ccc(F)cc2)nc1C` (configuration not stated) was 15.6 µM; that for `Cc1ccsc1C(=O)Nc1nnc(-c2ccco2)o1` was 3.92 µM. The value for `CCCOC(=O)c1ccc(-c2c(C)noc2-c2ccc(OC)cc2O)o1` was 4.71 µM.

In the case of `COc1ccccc1-c1cc(C(=O)NCc2ccccc2)no1`, the IC50 was 17.1 µM. The value for `Cc1cc(C)cc(Nc2cc(=O)n(C3CCCCC3)c(=O)[nH]2)c1` was 2.8 µM; that for `CCC(Sc1nnc(-c2ccc(C)c(Cl)c2)n1CC)C(=O)Nc1nccs1` (configuration not stated) was 14.9 µM. For the molecule `CCOC(=O)c1ccc(N2C(=O)c3n[nH]c(C)c3C2c2ccc(OC)cc2OC)cc1` (configuration not stated), the IC50 was 16.8 µM. For `COc1ccc(NC(=O)N(C2CCCCC2)C(C)c2ccco2)c(OC)c1` (configuration not stated) the value was 15 µM; for `CCOC(=O)c1ccc(NC(=O)CCc2nc(-c3ccccc3Cl)no2)cc1`, 10.4 µM; for `Cc1ccc2c(c1)c1c(n2CC(O)Cn2c(C)nc3ccccc32)/C(=N\O)CCC1` (configuration not stated), 26.1 µM. For `Clc1ccc(C(c2nnnn2C2CCCCC2)N(Cc2cccnc2)Cc2ccco2)cc1` (configuration not stated) the value was 14.8 µM; for `CCOc1cc(/C=C(/C#N)c2ccc(F)cc2)ccc1OCc1ccc(C(=O)O)o1`, 4.4 µM. Take `CCCCCCn1c(N2CCN(c3ccccc3)CC2)nc2c1c(=O)n(C)c(=O)n2C`: the IC50 was 10.1 µM. For `CCCCn1nc(NC(=O)c2cccs2)c2cc3ccccc3nc21` the value was 8.28 µM; for `Cc1ccc(SCC(=O)N(Cc2nc(-c3ccccc3)no2)C(C)C)cc1`, 10.8 µM; for `CCCCNc1cc(C)nc(NCc2ccccc2)n1`, 7.8 µM. The value for `Cc1cccc(-c2cc3nc4c(c(N5CCOCC5)n3n2)CCCC4)c1` was 16 µM. The value for `CC(C)c1nc(N2CCN(C(=O)c3ccco3)CC2)c2c3c(sc2n1)CCCC3` was 13.6 µM. For `CCOC(=O)c1c(NC(=O)CN(CC)CC)sc2c1CCC2`, the IC50 is 13.8 µM. The value for `COc1cc2c3c(c1)C1(C(=O)N3C(C)(C)C=C2C)C(C#N)=C(N)Oc2cc(O)ccc21` (configuration not stated) was 6.64 µM; that for `Cc1nn(Cc2ccccc2)c(C)c1C(=O)OCC(=O)c1cc(C)n(C2CC2)c1C` was 11.3 µM. The value for `COCc1nnc(NC(=O)c2ccc(S(=O)(=O)N3CCCCCC3)cc2)o1` was 7.62 µM; that for `O=C(Nc1nc(-c2ccccc2)ns1)c1cccs1` was 28.4 µM. The value for `O=S(=O)(Nc1nc2ccccc2nc1NCc1ccco1)c1cccs1` was 8.75 µM. With `Brc1ccc(-c2nc(-c3ccccc3)no2)o1`, the IC50 was 30.1 µM. For `O=S(=O)(Nc1ncnc2sc3c(c12)CCC3)c1ccc(Cl)s1` the value was 5.93 µM; for `Cc1ccc(CN2CCSc3ccc(C(=O)N4CCN(c5ncccn5)CC4)cc32)cc1`, 17 µM. For the molecule `CC1CCC2C(C1)c1sc(=O)[nH]c1SC2(C)C` (configuration not stated), the IC50 is 7.77 µM. For `O=C(NCC1CCCO1)c1sc(=S)n2c1[nH]c(=O)c1ccc(C(=O)N3CCCCC3)cc12` (configuration not stated) the value was 16.4 µM.

With `Cc1ccc2oc(C(=O)NCc3ccc4c(c3)OCO4)c(C)c2c1`, the IC50 was 11.1 µM. For `CC(C)COc1ccc(-c2nnc(-c3ccco3)o2)cc1` the value was 40.6 µM. For `CCc1cc(/C(Cc2ccc3ccccc3n2)=N\O)c(O)cc1O` the value was 8.41 µM; for `CCc1nc2sc3ccccc3c(=O)c2c(=O)n1Cc1ccco1`, 17.1 µM; for `Cc1cccc(OCCCCc2c(C)n[nH]c2C)c1C`, 1.56 µM. The value for `O=C(Nc1ccc(S(=O)(=O)N2CCCc3ccccc32)cc1)C1CCCO1` (configuration not stated) was 19.6 µM; that for `Clc1ccc(Cl)c(-c2nn3c(COc4ccccc4)nnc3s2)c1` was 0.78 µM. As for `Clc1ccc(OCc2nc(-c3ccccn3)n[nH]2)cc1`, the IC50 was 15.4 µM. The value for `Cc1cc(Cl)ccc1OC(C)C(=O)Nc1ccccc1N1CCOCC1` (configuration not stated) was 8.59 µM; that for `Cc1cccc(N2CCN(C(=O)Cc3c(C(=O)O)[nH]c4ccc(Cl)cc34)CC2)c1C` was 7.52 µM; that for `Cc1ccccc1OCCCN1C(=O)C(=O)c2cccc(C)c21` was 103 µM. Take `COCc1nnc(NC(=O)c2ccc(S(=O)(=O)N(C)C3CCCCC3)cc2)o1`: the IC50 is 4.09 µM. For `c1ccc(-c2ccccc2-c2nc(-c3cccnc3)no2)cc1` the value was 13.9 µM; for `COc1cc2cc(C(c3nnnn3C3CCCCC3)N(C)C3CCCCC3)c(=O)[nH]c2cc1OC` (configuration not stated), 9.71 µM; for `O=C(NCc1ccco1)C(c1cccs1)N(C(=O)C1COc2ccccc2O1)c1cccc(O)c1` (configuration not stated), 11.8 µM. For `N#C/C(=C\c1ccco1)Sc1nc2ccccc2s1` the value was 8.6 µM. The value for `O=C(NC1CCCCC1)c1sc(=S)n2c1[nH]c(=O)c1ccccc12` was 0.83 µM; that for `CCCn1nnnc1NC(=O)CSc1ccc(Cl)cc1` was 4.21 µM; that for `CCc1cc2c(N3CCN(c4ccccc4)CC3)ncnc2s1` was 13.6 µM. Turning to `Cc1ccc(C2(c3ccc(C)cc3)NC(=O)N(Cc3c(C)noc3C)C2=O)cc1`, the IC50 was 6.45 µM. For `Oc1ccc(-c2[nH]ncc2-c2ccc(Cl)cc2)c(O)c1` the value was 11.1 µM. Consider `c1coc(CNc2nc(N3CCCCC3)nc3ccccc23)c1`, for which the IC50 was 16.9 µM. The value for `COc1ccc(-c2noc(CCCc3ccccc3)n2)cc1OC` was 23.1 µM; that for `Cc1ccc(C)c2[nH]c(=O)c(CN(CC3CCCO3)S(=O)(=O)c3ccc4c(c3)OCCO4)cc12` (configuration not stated) was 38.6 µM; that for `O=C(NCc1ccc2c(c1)OCO2)c1ccc(COc2cccc(Cl)c2)o1` was 7.25 µM.

One may read the IC50 as the point on the concentration scale where inhibition reaches its midpoint.
